A selection: hits, their analogues and other compounds. The true share with any hit is near 27%.
CYP2C9 activ – CYP2C9 (human) activation. P11712. recombinant CYP2C9, luciferin-H conversion, luminescence; hits give high values; factor 1 = untreated enzyme, 0 = blocked. activation factor at 5 µM. hit rate 1.4% among 96,000;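 active means activation factor of 2 or more for CYP2C9 at a 5 µM dose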
Target sequence (P11712 whole entry, looked up): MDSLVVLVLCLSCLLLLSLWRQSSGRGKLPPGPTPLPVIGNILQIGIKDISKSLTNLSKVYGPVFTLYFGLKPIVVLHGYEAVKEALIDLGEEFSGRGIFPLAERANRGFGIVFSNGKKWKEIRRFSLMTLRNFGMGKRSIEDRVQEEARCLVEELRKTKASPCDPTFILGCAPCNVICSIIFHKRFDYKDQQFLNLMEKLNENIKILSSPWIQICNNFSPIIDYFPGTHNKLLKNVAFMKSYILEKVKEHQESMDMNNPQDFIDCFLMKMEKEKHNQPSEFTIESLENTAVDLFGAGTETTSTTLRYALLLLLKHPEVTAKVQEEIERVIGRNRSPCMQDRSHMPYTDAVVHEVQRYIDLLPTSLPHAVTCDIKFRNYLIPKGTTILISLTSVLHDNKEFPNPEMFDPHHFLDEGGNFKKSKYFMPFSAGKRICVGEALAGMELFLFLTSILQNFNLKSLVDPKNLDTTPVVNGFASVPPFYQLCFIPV
Cav32 inh – human Cav3.2 channel inhibition, primary screen | B-score at 10 µM | O95180 | hit rate 4% among 100,000 | Cav3.2-expressing cells, Fluo-4 calcium fluorescence FDSS; hits give low values;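 active means single-dose well whose peak fluorescence ratio is a statistical outlier from its plate by either plate-standardised score or position-corrected B-score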
CYP2C9 inh – human CYP2C9 inhibition; CYP2C9 Supersomes, luciferin-H conversion, luminescence; inhibition, % at 5 µM; hit rate 20% among 96,000; AID 777;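 active means blocking of liver enzyme CYP2C9 beyond about 50% at 5 µM, limit read from the data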
HIV Rev-RRE inh – inhibitors of HIV-1 Rev-RRE RNA interaction. Rev peptide-RRE RNA binding, FRET. inhibition, % at 8 µM. hit rate 0.79% among 97,000. AID 704;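 active means inhibition above the screen-wide mean plus 3 SD, cut at about 35% in these data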
Target sequence (P05866 whole entry, looked up): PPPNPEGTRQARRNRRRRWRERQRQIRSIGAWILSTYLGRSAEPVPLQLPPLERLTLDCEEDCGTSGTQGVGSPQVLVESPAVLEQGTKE
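Test system: Cy5-tagged RRE RNA duplex with fluorescein-tagged Rev peptide | Read-out: % inhibition of FRET ratio versus controls | Probe or stimulus: Labelled Rev peptide | Incubation: 5 min RNA-compound premix plus 15 min binding step, 25 °C | Technique: FRET fluorescence readout | Benchmarks: DMSO low control, neomycin B high control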
CYP2C19 inh – inhibitors of human CYP2C19. CYP2C19 Supersomes, luciferin-H EGE luminescence, 30 min. inhibition, % at 5 µM. hit rate 21% among 96,000;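 active means CYP2C19 inhibition above a set limit at 5 µM in the primary screen, cut at about 50% in these data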
CYP2C19 activ – cytochrome P450 2C19 (human) activation; P33261; recombinant CYP2C19, luciferin-H EGE luminescence; hits give high values; 0 = fully inhibited enzyme, 1 = untreated enzyme; activation factor at 5 µM; 96,000 tested, under 10 active; AID 1025;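 active means activation factor of at least 2 at 5 µM in the primary screen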
Of the large screens only hits and unclear results are named; the others gave an inactive call.

S=C(NCc1ccccn1)Nc1ccc(Cl)cc1	CYP2C19 inh 60
CC(C)CNC(=O)c1ccccc1Oc1ccccc1	CYP2C19 inh 75.3
COc1ccc(C2=NOC(C(=O)N3CCCCCC3)C2)cc1OC (configuration not stated)	none
C=CCn1c(NC(C)c2cc(Cl)ccc2O)nc2ccccc21 (configuration not stated)	CYP2C19 inh 68 (no result: Cav32 inh)
COc1ccc(-n2c(CNc3ccc(C)cc3)nnc2SCC(=O)Nc2nc(-c3ccccc3)cs2)cc1	none
O=C(NC1CCCCC1)C(c1ccc2ncccc2c1)N(Cc1ccc2c(c1)OCO2)C(=O)c1cccs1 (configuration not stated)	CYP2C9 inh 54
CCOC(=O)c1cnc(Nc2ccc(OCC)cc2)nc1C	none (no result: HIV Rev-RRE inh)
COc1ccc(CNC(=O)c2csc(Cc3ccc(Cl)cc3)n2)cc1	CYP2C9 inh 62, CYP2C19 inh 57 (no result: Cav32 inh)
Cc1oc2c(CN3CCCC3)c(O)ccc2c(=O)c1-c1ccc(Cl)cc1	none (no result: Cav32 inh)
CN(C)c1ccc(/C=C(/NC(=O)c2ccccc2)C(=O)N/N=C/c2ccc([N+](=O)[O-])c(O)c2)cc1	none
COC(=O)C1=C(C)NC(C)=C(C(=O)OC)C1c1ccc(OC(=O)c2ccco2)cc1	CYP2C9 inh 57
COc1ccc(CCNS(=O)(=O)c2cccs2)cc1	CYP2C9 inh 90, CYP2C19 inh 99
CCOC(=O)c1cnc(SCc2ccc(C(C)(C)C)cc2)nc1N	Cav32 inh -7.2, CYP2C9 inh 69.9
COc1ccccc1S(=O)(=O)Cc1ccc(C(=O)NCCN2CCCC2)o1	none
CCN(C(=O)c1cn(C)c(=O)c2cc(OC)c(OC)cc12)c1cc(OC)ccc1OC	none
O=C(CSc1ccccc1)NCc1ccco1	none (no result: CYP2C9 activ, CYP2C9 inh, CYP2C19 inh, CYP2C19 activ)
O=C(Nc1cccc(Cl)c1)c1ccc(NCCCN2CCOCC2)c([N+](=O)[O-])c1	none
O=C1CC(N(C(=O)c2ccco2)c2cccc(Cl)c2)C(=O)N1c1cccc(Cl)c1 (configuration not stated)	CYP2C9 inh 92, CYP2C19 inh 91
CCO[C@H]1OC(C(=O)N2CCOCC2)=C[C@@H](C)[C@@H]1CCCO	none (no result: CYP2C9 activ, CYP2C9 inh, HIV Rev-RRE inh, CYP2C19 inh, CYP2C19 activ)
COc1ccc(NS(=O)(=O)c2ccc(-n3nnc4ccccc43)c([N+](=O)[O-])c2)cc1	CYP2C9 inh 93, CYP2C19 inh 74
Cn1c(CNc2nc(-c3ccccc3)cs2)nnc1SCC(=O)N1CCc2ccccc21	Cav32 inh -4.6
CC(C)CC(=O)N1CCN(C(=O)CCC2CCCC2)CC1	none
CC1=CS/C(=C(/C#N)C(=O)N2CCOCC2)N1c1ccccc1	none
CC(Sc1nc(-c2ccccc2)cc(C(F)(F)F)n1)C(=O)Nc1sc2c(c1C#N)CCC2 (configuration not stated)	CYP2C9 inh 64
Cn1cc(CC(=O)N2CCN(c3ccc(Cl)cc3)CC2)c2ccccc21	CYP2C9 activ 2.1, Cav32 inh -4.5, CYP2C19 inh 71
COc1ccc(-c2cc(C(=O)OCC(=O)N(C)C)c3ccccc3n2)cc1	CYP2C9 inh 72, CYP2C19 inh 88
COc1ccccc1OCC(=O)Sc1ccc(C)cc1	none
Cc1ccccc1Nc1nc(CSc2nnnn2-c2ccccc2)cs1	CYP2C9 inh 51, CYP2C19 inh 94
COCCNC(=O)CCCCCNS(=O)(=O)c1ccc(C)cc1	none
CCC(C)C(=O)N1CCCC(c2nc(-c3cccs3)no2)C1 (configuration not stated)	none
CC(C)(C)C1=C(C#N)C(c2cc3c(cc2Br)OCO3)C(C#N)=C(N)O1 (configuration not stated)	none (no result: HIV Rev-RRE inh)
CCOc1ccc(S(=O)(=O)Nc2ccccc2SC)cc1	CYP2C19 inh 67
CCSc1nc(N)c2c(C)c(C)sc2n1	none (no result: CYP2C9 activ, CYP2C9 inh, CYP2C19 inh, CYP2C19 activ)
O=C(NC1(C(F)(F)F)NC(=O)N(Cc2cccnc2)C1=O)c1ccncc1 (configuration not stated)	CYP2C9 inh 60
Cc1ccnc(NS(=O)(=O)c2ccc(Oc3ccccc3)cc2)c1	CYP2C19 inh 67
Cc1ccc(/C=N/n2c(C)n[nH]c2=S)o1	none
CSc1nc2ccccc2n1CC(=O)Nc1ccccc1	CYP2C9 inh 78.9, CYP2C19 inh 93.1
CCn1c(CCNC(=O)c2cccs2)nnc1SCC(=O)Nc1cccc(Cl)c1	none (no result: CYP2C9 activ, CYP2C9 inh, CYP2C19 inh, CYP2C19 activ)
O=C(OCc1nc2ccccc2s1)c1cccc(S(=O)(=O)N2CCOCC2)c1	CYP2C9 inh 65, CYP2C19 inh 60
CCOC(=O)C1CCCN(C(=O)c2cc3nc(-c4cccc(OC)c4)cc(C(F)(F)F)n3n2)C1 (configuration not stated)	CYP2C9 inh 84, CYP2C19 inh 86
COc1ccc(OC)c(-c2cc(C(=O)Nc3c(C)nn(Cc4ccccc4Cl)c3C)no2)c1	none
C=CCSc1nc(N)c2c(C)c(C)sc2n1	CYP2C9 inh 58.1, CYP2C19 inh 87.6 (no result: HIV Rev-RRE inh)
COC(=O)c1cc2c(-c3ccccc3)cc3ccccn3c-2c1C(=O)OC	none
CCC(C(=O)NC1CCCC1)N(C(=O)Cn1nnc(-c2ccc(C)cc2)n1)C1CCCC1 (configuration not stated)	Cav32 inh -6.5 (no result: CYP2C9 activ, CYP2C9 inh, CYP2C19 inh, CYP2C19 activ)
O=C(c1ccc(F)cc1)c1cn[nH]c1-c1ccccc1O	none
COc1ccc(CCN(C(=O)c2ccc(F)cc2)C2=CC3CCC(C2)N3C)cc1OC (configuration not stated)	none (no result: Cav32 inh, HIV Rev-RRE inh)
CCOC(=O)C1CCN(C(=O)c2sc3nc(-c4ccc(F)cc4)cn3c2C)CC1	none (no result: Cav32 inh)
COc1cccc(Sc2ccccc2CN(C)C)c1	CYP2C19 inh 72
Nc1ccc(N2CCN(C(=O)c3cccs3)CC2)cc1	CYP2C9 inh 71, CYP2C19 inh 97
O/N=C/c1ccc(OCC(O)COc2ccc(/C=N/O)cc2)cc1	none
CCn1c(SCC(=O)N2CCOCC2)nc2sc3c(c2c1=O)CCCC3	CYP2C9 inh 66 (no result: Cav32 inh)
Cc1cccc(NC(=S)NC(=O)/C=C/c2ccco2)n1	CYP2C9 inh 55
O=C(Nc1cc(Cl)ccc1O)c1snnc1-c1ccccc1	CYP2C9 inh 83, CYP2C19 inh 52
COc1cc(C2Nc3ccccc3C(=O)N2c2ccc3c(c2)OCCO3)ccc1OCC(C)C (configuration not stated)	CYP2C9 inh 98.6, CYP2C19 inh 70.3
Cc1cccc(C)c1OCC(O)Cn1ccnc1C (configuration not stated)	CYP2C19 inh 53.1 (no result: HIV Rev-RRE inh)
COc1cc(C2CC(=O)Nc3ccccc3S2)cc(OC)c1OC (configuration not stated)	CYP2C19 inh 63.6 (no result: Cav32 inh, HIV Rev-RRE inh)
Cc1nc2nc(C)n(-c3ccccc3)c2s1	none
Cc1nnc(SCC(=O)Nc2ccc3c(c2)OCO3)o1	none

Assay outcomes from PubChem.
